Published values gathered from unrelated publications.
Lines come from different studies, so protocols differ.
Effect on: cell growth or viability

O=c1cc(OCc2cc(-c3ccc(Cl)cc3Cl)no2)c2ccccc2o1 — IC50 (HL-60; MTS; 72 h): > 100000 nM
S=C(N/N=C/c1cccc2cc3ccccc3nc12)Nc1ccccc1 — IC50 (SK-BR-3; MTT; 48 h): > 50000 nM
COc1cc(C(=O)c2nc(-c3ccncc3)c[nH]2)cc(OC)c1OC — IC50 (M14; MTS; 72 h): > 1000 nM
CC(C)CNC(=S)N/N=C/c1cccc2cc3ccccc3nc12 — IC50 (SK-BR-3; MTT; 48 h): > 50000 nM
c1ccc(Oc2ccc(Nc3c4c(nc5ccccc35)CCC4)cc2)cc1 — IC50 (RAW264.7; resazurin; 72 h): 40800 nM
COc1ccc(Nc2ncnc3c2ncn3Cc2ccc(C(=O)NO)cc2)cc1 — IC50 (U-266; MTT; 72 h): 1110 nM
Nc1ccn([C@@H]2O[C@H](CO)[C@@H](O)C2(F)F)c(=O)n1 — IC50 (MP41; ATP luminescence; 72 h): 76.9 nM
C[C@H]1[C@H](C)CC[C@]2(C)CC[C@]3(C)C(=CC(=O)[C@@H]4[C@@]5(C)CC[C@@H](O)[C@](C)(C(=O)NCc6cn(-c7ccc(F)cc7)nn6)[C@@H]5CC[C@]43C)[C@H]12 — IC50 (HDF; MTT; 24 h): 108000 nM
COc1cc([C@@H]2c3cc4c(cc3[C@H](O)[C@H]3COC(=O)[C@H]23)OCO4)cc(OC)c1OC — IC50 (MP41; ATP luminescence; 72 h): 6.49 nM
COc1cc(C(=O)c2nc(-c3cccc4[nH]nnc34)c[nH]2)cc(OC)c1OC — IC50 (M14; MTS; 72 h): 53.2 nM
C/C(=N/NC(=O)c1cn(-c2ccccc2)nc1-c1ccc(Br)cc1)c1c(O)cc(C)oc1=O — IC50 (Vero; MTT; 48 h): 192000 nM
COc1ccc(-c2nc(N3CCOCC3)c3sc(CN(C)c4ncc(C(=O)NO)cn4)cc3n2)cn1 — IC50 (MP41; ATP luminescence; 72 h): 5.96 nM
COc1cc(C(=O)c2nc(-c3cccc4[nH]cnc34)c[nH]2)cc(OC)c1OC — IC50 (M14; MTS; 72 h): 15.9 nM
COc1cc([C@@H]2c3cc4c(cc3[C@@H](O[C@@H]3O[C@@H]5CO[C@@H](C)O[C@H]5[C@H](O)[C@H]3O)[C@H]3COC(=O)[C@H]23)OCO4)cc(OC)c1O — IC50 (HL-60; MTS; 72 h): 30 nM
C/C(=N/NC(=O)c1cn(-c2ccccc2)nc1-c1ccc(C)cc1)c1c(O)cc(C)oc1=O — IC50 (Vero; MTT; 48 h): 216000 nM
N#Cc1ccc(-c2cc(COc3cc(=O)oc4ccccc34)on2)cc1 — IC50 (HL-60; MTS; 72 h): > 100000 nM
COc1ccc(-c2ccc3c(N4CCOC[C@@H]4C)nc(N4CCOC[C@@H]4C)nc3n2)cc1COC(=O)CCOCCOCCOCCONC(=O)c1ccc(F)c(F)c1Nc1ccc(I)cc1F — IC50 (D54; WST-1; 72 h): 327 nM
CC(=O)N1c2ccc(-c3ccc(C(=O)O)cc3)cc2[C@H](Nc2ccc(Cl)cc2)C[C@@H]1C — IC50 (MP41; ATP luminescence; 72 h): 154 nM
C[C@H]1[C@H](C)CC[C@]2(C)CC[C@]3(C)C(=CC(=O)[C@@H]4[C@@]5(C)CC[C@@H](O)[C@](C)(C(=O)NCc6cn(-c7ccc(Br)cc7)nn6)[C@@H]5CC[C@]43C)[C@H]12 — IC50 (HDF; MTT; 24 h): 117000 nM
COc1cc(C(=O)c2nc(-c3ccc4cc[nH]c4c3)c[nH]2)cc(OC)c1OC — IC50 (M14; MTS; 72 h): 14.3 nM
O=C(NO)c1ccc(Cn2cnc3c(Nc4ccc(Br)cc4F)ncnc32)cc1 — IC50 (U-266; MTT; 72 h): 750 nM
Clc1ccc(-c2cc(CNc3cccc4cccnc34)on2)c(Cl)c1 — IC50 (HL-60; MTS; 72 h): 67100 nM
O=C1C[C@@H](c2ccccc2)Oc2cc(O)cc(O)c21 — IC50 (Vero; MTT; 72 h): 103000 nM
COc1cc(C(=O)c2nc(-c3ccsc3)c[nH]2)cc(OC)c1OC — IC50 (M14; MTS; 72 h): 48.5 nM
Nc1ccccc1NC(=O)c1ccc(Cn2cnc3c(Nc4ccc(Cl)cc4)ncnc32)cc1 — IC50 (U-266; MTT; 72 h): 330 nM
CCCNC(=S)N/N=C/c1cccc2cc3ccccc3nc12 — IC50 (SK-BR-3; MTT; 48 h): > 50000 nM
COc1ccc(N(C)c2nc(C)nc3ccccc23)cc1OCCCC(=O)NO — IC50 (MP41; ATP luminescence; 72 h): 84.4 nM
COc1cccc2c1C(=O)c1c(O)c3c(c(O)c1C2=O)C[C@@](O)(C(=O)CO)C[C@@H]3O[C@H]1C[C@H](N)[C@H](O)[C@H](C)O1 — IC50 (SK-BR-3; MTT; 24 h): 54.4 µg/mL
COc1cc(C(=O)c2nc(-c3cccc4c3CCN4)c[nH]2)cc(OC)c1OC — IC50 (M14; MTS; 72 h): 43.4 nM
C[C@H]1[C@H](C)CC[C@]2(C)CC[C@]3(C)C(=CC(=O)[C@@H]4[C@@]5(C)CC[C@@H](O)[C@](C)(C(=O)NCc6cn(-c7ccccc7)nn6)[C@@H]5CC[C@]43C)[C@H]12 — IC50 (HDF; MTT; 24 h): 181000 nM
CO[C@H]1[C@H](O[C@H]([C@H]2O[C@@H](n3ccc(=O)[nH]c3=O)[C@H](O)[C@@H]2O)[C@H](NCCCNC(=O)[C@@H](NC(=O)[C@@H](NC(=O)N[C@H](C(=O)O)C(C)C)[C@@H]2CCN=C(N)N2)[C@@H](OC(=O)CCCCCCCCCCCCN(O)C(=N)N)C(C)C)C(=O)O)O[C@H](CN)[C@H]1O — IC50 (SK-BR-3; WST-1): 590 nM
COc1cc(C(=O)c2nc(-c3cccc4[nH]ccc34)cs2)cc(OC)c1OC — IC50 (M14; MTS; 72 h): 4.5 nM
COc1ccc(-n2cc(CNC(=O)[C@@]3(C)[C@H](O)CC[C@@]4(C)[C@H]3CC[C@]3(C)[C@@H]4C(=O)C=C4[C@@H]5[C@@H](C)[C@H](C)CC[C@]5(C)CC[C@]43C)nn2)cc1 — IC50 (HDF; MTT; 24 h): 109000 nM
COc1ccc(Nc2ncnc3c2ncn3Cc2ccc(C(=O)Nc3ccccc3N)cc2)cc1 — IC50 (U-266; MTT; 72 h): 4210 nM
N#Cc1ccc(-c2cc(CNc3cccc4cccnc34)on2)cc1 — IC50 (HL-60; MTS; 72 h): 16500 nM
C[C@H]1[C@H](C)CC[C@]2(C)CC[C@]3(C)C(=CC(=O)[C@@H]4[C@@]5(C)CC[C@@H](O)[C@](C)(C(=O)NCc6cn(-c7cccc(Br)c7)nn6)[C@@H]5CC[C@]43C)[C@H]12 — IC50 (HDF; MTT; 24 h): 121000 nM
COc1nnc2ccc(N3CCC(c4ccc(OCCN5CCN(C)C(=O)[C@H]5C)cc4)CC3)nn12 — IC50 (MP41; ATP luminescence; 72 h): 90.4 nM
Fc1ccc(NC(=S)N/N=C/c2cccc3cc4ccccc4nc23)cc1 — IC50 (SK-BR-3; MTT; 48 h): > 50000 nM
CC(=O)O[C@@]12CO[C@@H]1C[C@H](O)[C@@]1(C)C(=O)[C@H](O)C3=C(C)[C@@H](OC(=O)[C@H](O)[C@@H](NC(=O)OC(C)(C)C)c4ccccc4)C[C@@](O)([C@@H](OC(=O)c4ccccc4)[C@H]21)C3(C)C — IC50 (SK-BR-3; MTT; 24 h): > 50 µg/mL
